Source: ChEMBL document CHEMBL5096226, “Structure-Activity Relationship Study of Momordica Saponin II Derivatives as Vaccine Adjuvants” (J Med Chem, 2022)
Active and inactive are the calls of the source.

Key:
Type in all cases: functional, organism-based
Mus musculus [1] = assay: Immuno-adjuvant activity in BALB/c mouse assessed as increase in anti-OVA Ig2a antibody in serum at 50 ug, sc administered on day 0, 14 and 28 and measured at 4 weeks in presence of chicken egg ovalbumin by ELISA; conditions: dose 50.0 µg, time 6.0 weeks, in the assay text read “measured at 6 weeks” for “measured at 4 weeks”
Method in brief: (§1)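 Female BALB/c mice (8–10 wk, six per group) immunized s.c. with OVA 20 μg ± adjuvant on days 0, 14, 28. Tail-vein serum taken before each dose and 2 wk after the last. ELISA on OVA-coated (0.1 μg/mL) plates in borate saline pH 8.2. Twofold serum dilutions in duplicate, overnight at 4 °C. HRP anti-mouse IgG/subclass applied 4 h, OPD substrate, read at 490 nm. Concentrations from reference-serum standard curves (4-parameter fit).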

Mus musculus [2] = assay: Immuno-adjuvant activity in BALB/c mouse assessed as increase in intracellular level of INFgamma in spleen CD4+ cells at 50 ug, sc administered on day 0, 14 and 28 and measured at week 6 post immunization by flow cytometry analysis; conditions: dose 50.0 µg, time 6.0 weeks
Method in brief: (§2)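 Female BALB/c mice (8–10 wk, six per group) given OVA 20 μg s.c. with adjuvant on days 0, 14, 28; spleens taken at week 6. Splenocytes stained with viability dye, Fc-blocked, surface-stained 30 min. For intracellular cytokines, cells stimulated 5 h with leukocyte activation cocktail plus GolgiPlug, then fixed/permeabilized. IL-21 detected with IL-21R Fc chimera. All steps at 4 °C. Read as MFI, mean ± SEM.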

Mus musculus [3] = assay: Immuno-adjuvant activity in BALB/c mouse Splenocyte assessed as increase in CD4+ surface expression of PD-1 at 50 ug, sc administered on day 0, 14 and 28 and measured at week 6 post immunization by flow cytometry analysis; conditions: dose 50.0 µg, time 6.0 weeks; method in brief: as §2
Mus musculus [4] = assay: Immuno-adjuvant activity in BALB/c mouse assessed as increase in intracellular level of INFgamma in spleen CD8+ cells at 50 ug, sc administered on day 0, 14 and 28 and measured at week 6 post immunization by flow cytometry analysis; conditions: dose 50.0 µg, time 6.0 weeks; method in brief: as §2
Mus musculus [5] = assay: Immuno-adjuvant activity in BALB/c mouse assessed as increase in CD19+ B cells in spleen at 50 ug, sc administered on day 0, 14 and 28 and measured at week 6 post immunization by flow cytometry analysis; conditions: dose 50.0 µg, time 6.0 weeks
Method in brief: (§3)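 Female BALB/c mice (8–10 wk, six per group), OVA 20 μg s.c. plus adjuvant on days 0, 14, 28; spleens collected week 6. Single-cell splenocyte suspensions stained and analysed by flow cytometry. TFH gated PD-1+Bcl6+Foxp3−CD4+CD3+, TFR PD-1+Bcl6+Foxp3+CD4+CD3+, dark zone GC B cells CXCR4hiCD86loFas+GL-7+CD19+. Steps at 4 °C. Mean ± SEM; unpaired t tests.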

Mus musculus [6] = assay: Immuno-adjuvant activity in BALB/c mouse assessed as increase in ratio of TFH to TFR cells at 50 ug, sc administered on day 0, 14 and 28 and measured at week 6 post immunization by flow cytometry analysis; conditions: dose 50.0 µg, time 6.0 weeks; method in brief: as §3
Mus musculus [7] = assay: Immuno-adjuvant activity in BALB/c mouse assessed as increase in anti-OVA IgG2a antibody in serum at 50 ug, sc administered on day 0, 14 and 28 and measured at 2 weeks in presence of chicken egg ovalbumin by ELISA; conditions: dose 50.0 µg, time 6.0 weeks, in the assay text read “measured at 6 weeks” for “measured at 2 weeks”; method in brief: as §1
Mus musculus [8] = assay: Immuno-adjuvant activity in BALB/c mouse assessed as increase in anti-OVA IgG antibody in serum at 50 ug, sc administered on day 0, 14 and 28 and measured at 4 and 6 weeks in presence of chicken egg ovalbumin by ELISA; conditions: dose 50.0 µg, time 4-6 weeks; method in brief: as §1

Measured: Activity

C[C@@H]1O[C@@H](O[C@H]2[C@H](O)[C@@H](C(=O)NCCCCCCCCCCC(=O)OCc3cccc([N+](=O)[O-])c3)O[C@@H](O[C@H]3CC[C@]4(C)[C@H]5CC=C6[C@@H]7CC(C)(C)CC[C@]7(C(=O)O[C@@H]7O[C@H](C)[C@H](O)[C@H](O)[C@H]7O[C@@H]7O[C@@H](C)[C@H](O[C@@H]8OC[C@@H](O)[C@H](O)[C@H]8O)[C@@H](O[C@@H]8O[C@H](CO)[C@@H](O)[C@H](O[C@@H]9OC[C@@H](O)[C@H](O)[C@H]9O)[C@H]8O)[C@H]7O)[C@H](O)C[C@@]6(C)[C@]5(C)CC[C@H]4[C@]3(C)C=O)[C@@H]2O[C@@H]2O[C@H](CO)[C@H](O)[C@H](O)[C@H]2O)[C@H](O)[C@H](O)[C@H]1O
not listed: Mus musculus [7] | Mus musculus [8]
active: all other assays above

C[C@@H]1O[C@@H](O[C@H]2[C@H](O)[C@@H](C(=O)NCCCCCCCCCCC(=O)OCc3ccc(F)cc3)O[C@@H](O[C@H]3CC[C@]4(C)[C@H]5CC=C6[C@@H]7CC(C)(C)CC[C@]7(C(=O)O[C@@H]7O[C@H](C)[C@H](O)[C@H](O)[C@H]7O[C@@H]7O[C@@H](C)[C@H](O[C@@H]8OC[C@@H](O)[C@H](O)[C@H]8O)[C@@H](O[C@@H]8O[C@H](CO)[C@@H](O)[C@H](O[C@@H]9OC[C@@H](O)[C@H](O)[C@H]9O)[C@H]8O)[C@H]7O)[C@H](O)C[C@@]6(C)[C@]5(C)CC[C@H]4[C@]3(C)C=O)[C@@H]2O[C@@H]2O[C@H](CO)[C@H](O)[C@H](O)[C@H]2O)[C@H](O)[C@H](O)[C@H]1O
active: Mus musculus [1] | Mus musculus [3] | Mus musculus [4] | Mus musculus [5] | Mus musculus [6]

C[C@@H]1O[C@@H](O[C@H]2[C@H](O)[C@@H](C(=O)NCCCCCCCCCCNC(=O)c3ccccc3)O[C@@H](O[C@H]3CC[C@]4(C)[C@H]5CC=C6[C@@H]7CC(C)(C)CC[C@]7(C(=O)O[C@@H]7O[C@H](C)[C@H](O)[C@H](O)[C@H]7O[C@@H]7O[C@@H](C)[C@H](O[C@@H]8OC[C@@H](O)[C@H](O)[C@H]8O)[C@@H](O[C@@H]8O[C@H](CO)[C@@H](O)[C@H](O[C@@H]9OC[C@@H](O)[C@H](O)[C@H]9O)[C@H]8O)[C@H]7O)[C@H](O)C[C@@]6(C)[C@]5(C)CC[C@H]4[C@]3(C)C=O)[C@@H]2O[C@@H]2O[C@H](CO)[C@H](O)[C@H](O)[C@H]2O)[C@H](O)[C@H](O)[C@H]1O
active: Mus musculus [7]

C[C@@H]1O[C@@H](O[C@H]2[C@H](O)[C@@H](C(=O)NCCCCCCCCCCCOCc3ccccc3)O[C@@H](O[C@H]3CC[C@]4(C)[C@H]5CC=C6[C@@H]7CC(C)(C)CC[C@]7(C(=O)O[C@@H]7O[C@H](C)[C@H](O)[C@H](O)[C@H]7O[C@@H]7O[C@@H](C)[C@H](O[C@@H]8OC[C@@H](O)[C@H](O)[C@H]8O)[C@@H](O[C@@H]8O[C@H](CO)[C@@H](O)[C@H](O[C@@H]9OC[C@@H](O)[C@H](O)[C@H]9O)[C@H]8O)[C@H]7O)[C@H](O)C[C@@]6(C)[C@]5(C)CC[C@H]4[C@]3(C)C=O)[C@@H]2O[C@@H]2O[C@H](CO)[C@H](O)[C@H](O)[C@H]2O)[C@H](O)[C@H](O)[C@H]1O
active: Mus musculus [8] | Mus musculus [7]

C[C@@H]1O[C@@H](O[C@H]2[C@H](O)[C@@H](C(=O)NCCCCCCCCCCC(=O)OCc3cccc(Oc4ccccc4)c3)O[C@@H](O[C@H]3CC[C@]4(C)[C@H]5CC=C6[C@@H]7CC(C)(C)CC[C@]7(C(=O)O[C@@H]7O[C@H](C)[C@H](O)[C@H](O)[C@H]7O[C@@H]7O[C@@H](C)[C@H](O[C@@H]8OC[C@@H](O)[C@H](O)[C@H]8O)[C@@H](O[C@@H]8O[C@H](CO)[C@@H](O)[C@H](O[C@@H]9OC[C@@H](O)[C@H](O)[C@H]9O)[C@H]8O)[C@H]7O)[C@H](O)C[C@@]6(C)[C@]5(C)CC[C@H]4[C@]3(C)C=O)[C@@H]2O[C@@H]2O[C@H](CO)[C@H](O)[C@H](O)[C@H]2O)[C@H](O)[C@H](O)[C@H]1O
active: Mus musculus [1] | Mus musculus [3]

C[C@@H]1O[C@@H](O[C@H]2[C@H](O)[C@@H](C(=O)NCCCCCCCCCCCOC(=O)c3ccccc3)O[C@@H](O[C@H]3CC[C@]4(C)[C@H]5CC=C6[C@@H]7CC(C)(C)CC[C@]7(C(=O)O[C@@H]7O[C@H](C)[C@H](O)[C@H](O)[C@H]7O[C@@H]7O[C@@H](C)[C@H](O[C@@H]8OC[C@@H](O)[C@H](O)[C@H]8O)[C@@H](O[C@@H]8O[C@H](CO)[C@@H](O)[C@H](O[C@@H]9OC[C@@H](O)[C@H](O)[C@H]9O)[C@H]8O)[C@H]7O)[C@H](O)C[C@@]6(C)[C@]5(C)CC[C@H]4[C@]3(C)C=O)[C@@H]2O[C@@H]2O[C@H](CO)[C@H](O)[C@H](O)[C@H]2O)[C@H](O)[C@H](O)[C@H]1O
active: Mus musculus [8] | Mus musculus [7]

COc1cc(COC(=O)CCCCCCCCCCNC(=O)[C@H]2O[C@@H](O[C@H]3CC[C@]4(C)[C@H]5CC=C6[C@@H]7CC(C)(C)CC[C@]7(C(=O)O[C@@H]7O[C@H](C)[C@H](O)[C@H](O)[C@H]7O[C@@H]7O[C@@H](C)[C@H](O[C@@H]8OC[C@@H](O)[C@H](O)[C@H]8O)[C@@H](O[C@@H]8O[C@H](CO)[C@@H](O)[C@H](O[C@@H]9OC[C@@H](O)[C@H](O)[C@H]9O)[C@H]8O)[C@H]7O)[C@H](O)C[C@@]6(C)[C@]5(C)CC[C@H]4[C@]3(C)C=O)[C@H](O[C@@H]3O[C@H](CO)[C@H](O)[C@H](O)[C@H]3O)[C@@H](O[C@@H]3O[C@@H](C)[C@H](O)[C@@H](O)[C@H]3O)[C@@H]2O)cc(OC)c1
active: Mus musculus [1]

COc1cccc(COC(=O)CCCCCCCCCCNC(=O)[C@H]2O[C@@H](O[C@H]3CC[C@]4(C)[C@H]5CC=C6[C@@H]7CC(C)(C)CC[C@]7(C(=O)O[C@@H]7O[C@H](C)[C@H](O)[C@H](O)[C@H]7O[C@@H]7O[C@@H](C)[C@H](O[C@@H]8OC[C@@H](O)[C@H](O)[C@H]8O)[C@@H](O[C@@H]8O[C@H](CO)[C@@H](O)[C@H](O[C@@H]9OC[C@@H](O)[C@H](O)[C@H]9O)[C@H]8O)[C@H]7O)[C@H](O)C[C@@]6(C)[C@]5(C)CC[C@H]4[C@]3(C)C=O)[C@H](O[C@@H]3O[C@H](CO)[C@H](O)[C@H](O)[C@H]3O)[C@@H](O[C@@H]3O[C@@H](C)[C@H](O)[C@@H](O)[C@H]3O)[C@@H]2O)c1
active: Mus musculus [1] | Mus musculus [2] | Mus musculus [3] | Mus musculus [4] | Mus musculus [5]
